System: Fibroblast
Assay: Multiplex assay against human fibroblast
Format: toxicity, cell-based
Summary of the method: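 Per cents of healthy-nucleus cells form the tubulin, mitochondrial-mass and membrane-permeability phenotype values. Live cells were stained at seeding with Hoechst33342, BioTracker Green Microtubule Cytoskeleton Dye, MitoTracker Red and Annexin V Alexa Fluor 680. After compound addition they were imaged on a CQ1 microscope at 37°C and 5% CO2, and CellPathfinder machine-learning gating split them into Hoechst high-intensity objects or normal cells, normal cells into healthy, pyknosed or fragmented nuclei, and pyknosed cells into mitotic or apoptotic.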

[1] = 12 h, 1 µM, compound concentration 1 uM, replicate 1
[2] = 12 h, 1 µM, compound concentration 1 uM, replicate 2
[3] = 12 h, 10 µM, compound concentration 10 uM, replicate 1
[4] = 12 h, 10 µM, compound concentration 10 uM, replicate 2
[5] = 24 h, 1 µM, compound concentration 1 uM, replicate 1
[6] = 24 h, 1 µM, compound concentration 1 uM, replicate 2
[7] = 24 h, 10 µM, compound concentration 10 uM, replicate 1
[8] = 24 h, 10 µM, compound concentration 10 uM, replicate 2
[9] = 48 h, 1 µM, compound concentration 1 uM, replicate 1
[10] = 48 h, 1 µM, compound concentration 1 uM, replicate 2
[11] = 48 h, 10 µM, compound concentration 10 uM, replicate 1
[12] = 48 h, 10 µM, compound concentration 10 uM, replicate 2

Cc1nc(Cc2cccc(C(F)(F)F)c2)sc1-c1ccc(C(N)=O)nc1 [TP-024n]
Population Apoptotic (%) [1]: 59%
Population Fragmented Nuclei (%) [1]: 16%
Population Healthy Nuclei (%) [1]: 45%
Population Hoechst High Intensity Objects (%) [1]: 11%
Population Membrane Permeable-Phenotype (%) [1]: 23%
Population Mitochondria Different-Phenotype (%) [1]: 3%
Population Mitotic Cells (%) [1]: 40%
Population Normal (%) [1]: 88%
Population Pyknosed Nuclei (%) [1]: 37%
Population Tubulin-Different-Phenotype (%) [1]: 33%
Total Cell Count [1]: 125
Population Apoptotic (%) [2]: 50%
Population Fragmented Nuclei (%) [2]: 0%
Population Healthy Nuclei (%) [2]: 94%
Population Membrane Permeable-Phenotype (%) [2]: 2%
Population Mitochondria Different-Phenotype (%) [2]: 18%
Population Mitotic Cells (%) [2]: 50%
Population Pyknosed Nuclei (%) [2]: 5%
Population Tubulin-Different-Phenotype (%) [2]: 16%
Total Cell Count [2]: 130
Population Apoptotic (%) [3]: 63%
Population Fragmented Nuclei (%) [3]: 25%
Population Healthy Nuclei (%) [3]: 37%
Population Hoechst High Intensity Objects (%) [3]: 14%
Population Membrane Permeable-Phenotype (%) [3]: 2%
Population Mitochondria Different-Phenotype (%) [3]: 16%
Population Mitotic Cells (%) [3]: 36%
Population Normal (%) [3]: 86%
Population Pyknosed Nuclei (%) [3]: 36%
Population Tubulin-Different-Phenotype (%) [3]: 67%
Total Cell Count [3]: 150
Population Apoptotic (%) [4]: 66%
Population Fragmented Nuclei (%) [4]: 17%
Population Healthy Nuclei (%) [4]: 67%
Population Hoechst High Intensity Objects (%) [4]: 4%
Population Membrane Permeable-Phenotype (%) [4]: 9%
Population Mitochondria Different-Phenotype (%) [4]: 21%
Population Mitotic Cells (%) [4]: 33%
Population Normal (%) [4]: 95%
Population Pyknosed Nuclei (%) [4]: 14%
Population Tubulin-Different-Phenotype (%) [4]: 11%
Total Cell Count [4]: 44
Population Apoptotic (%) [5]: 46%
Population Fragmented Nuclei (%) [5]: 17%
Population Healthy Nuclei (%) [5]: 51%
Population Hoechst High Intensity Objects (%) [5]: 11%
Population Membrane Permeable-Phenotype (%) [5]: 31%
Population Mitochondria Different-Phenotype (%) [5]: 1%
Population Mitotic Cells (%) [5]: 53%
Population Normal (%) [5]: 88%
Population Pyknosed Nuclei (%) [5]: 32%
Population Tubulin-Different-Phenotype (%) [5]: 29%
Total Cell Count [5]: 113
Population Apoptotic (%) [6]: 50%
Population Fragmented Nuclei (%) [6]: 5%
Population Healthy Nuclei (%) [6]: 91%
Population Hoechst High Intensity Objects (%) [6]: 5%
Population Membrane Permeable-Phenotype (%) [6]: 1%
Population Mitochondria Different-Phenotype (%) [6]: 7%
Population Mitotic Cells (%) [6]: 50%
Population Normal (%) [6]: 95%
Population Pyknosed Nuclei (%) [6]: 3%
Population Tubulin-Different-Phenotype (%) [6]: 15%
Total Cell Count [6]: 126
Population Apoptotic (%) [7]: 64%
Population Fragmented Nuclei (%) [7]: 19%
Population Healthy Nuclei (%) [7]: 57%
Population Hoechst High Intensity Objects (%) [7]: 13%
Population Membrane Permeable-Phenotype (%) [7]: 5%
Population Mitochondria Different-Phenotype (%) [7]: 12%
Population Mitotic Cells (%) [7]: 35%
Population Normal (%) [7]: 86%
Population Pyknosed Nuclei (%) [7]: 23%
Population Tubulin-Different-Phenotype (%) [7]: 58%
Total Cell Count [7]: 152
Population Apoptotic (%) [8]: 44%
Population Fragmented Nuclei (%) [8]: 14%
Population Healthy Nuclei (%) [8]: 58%
Population Hoechst High Intensity Objects (%) [8]: 2%
Population Membrane Permeable-Phenotype (%) [8]: 25%
Population Mitochondria Different-Phenotype (%) [8]: 32%
Population Mitotic Cells (%) [8]: 55%
Population Normal (%) [8]: 97%
Population Pyknosed Nuclei (%) [8]: 26%
Population Tubulin-Different-Phenotype (%) [8]: 22%
Total Cell Count [8]: 60
Population Apoptotic (%) [9]: 52%
Population Fragmented Nuclei (%) [9]: 21%
Population Healthy Nuclei (%) [9]: 58%
Population Hoechst High Intensity Objects (%) [9]: 19%
Population Membrane Permeable-Phenotype (%) [9]: 22%
Population Mitochondria Different-Phenotype (%) [9]: 1%
Population Mitotic Cells (%) [9]: 47%
Population Normal (%) [9]: 80%
Population Pyknosed Nuclei (%) [9]: 20%
Population Tubulin-Different-Phenotype (%) [9]: 31%
Total Cell Count [9]: 116
Population Apoptotic (%) [10]: 33%
Population Fragmented Nuclei (%) [10]: 16%
Population Healthy Nuclei (%) [10]: 80%
Population Hoechst High Intensity Objects (%) [10]: 11%
Population Membrane Permeable-Phenotype (%) [10]: 12%
Population Mitochondria Different-Phenotype (%) [10]: 0%
Population Mitotic Cells (%) [10]: 66%
Population Normal (%) [10]: 88%
Population Pyknosed Nuclei (%) [10]: 3%
Population Tubulin-Different-Phenotype (%) [10]: 35%
Total Cell Count [10]: 98
Population Apoptotic (%) [11]: 77%
Population Fragmented Nuclei (%) [11]: 19%
Population Healthy Nuclei (%) [11]: 64%
Population Hoechst High Intensity Objects (%) [11]: 9%
Population Membrane Permeable-Phenotype (%) [11]: 11%
Population Mitochondria Different-Phenotype (%) [11]: 15%
Population Mitotic Cells (%) [11]: 22%
Population Normal (%) [11]: 90%
Population Pyknosed Nuclei (%) [11]: 16%
Population Tubulin-Different-Phenotype (%) [11]: 44%
Total Cell Count [11]: 148
Population Apoptotic (%) [12]: 25%
Population Fragmented Nuclei (%) [12]: 27%
Population Healthy Nuclei (%) [12]: 68%
Population Hoechst High Intensity Objects (%) [12]: 10%
Population Membrane Permeable-Phenotype (%) [12]: 5%
Population Mitochondria Different-Phenotype (%) [12]: 7%
Population Mitotic Cells (%) [12]: 75%
Population Normal (%) [12]: 89%
Population Pyknosed Nuclei (%) [12]: 3%
Population Tubulin-Different-Phenotype (%) [12]: 52%
Total Cell Count [12]: 124
